From ChEMBL document CHEMBL4513216, “Probing the Open Global Health Chemical Diversity Library for Multistage-Active Starting Points for Next-Generation Antimalarials” (ACS Infect Dis, 2020)

Assay: Toxicity liver stage against HepG2, at 10uM
Format: cell-based
Parameters: test concentration 10 uM, cell line HepG2-A16-CD81EGFP
Conditions: human, HepG2-A16-CD81EGFP cells; read-out: INHIBITION
Outline: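 Uninfected HepG2-A16-CD81EGFP cells, 3 × 10^3 per well, 1536-well, plated on prespotted compound at 10 μM final, parasite-free screening media added to match infected plates; puromycin 10 μM positive, DMSO 0.5% negative; run in parallel with 48 h PbLuc assay at 37 °C, 5% CO2; viability by CellTiter-Glo luminescence, normalized to controls.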

| Structure (SMILES) | cytotoxicity at 10 µM |
| --- | --- |
| COc1ccc(CN(CC2CCCO2)C(=O)CN2CCCCC2=O)cc1 (configuration not stated) | -0.645% |
| COCCn1nc(C(=O)N2CCN(C)CC2C)ccc1=O (configuration not stated) | -0.451% |
| COC(=O)c1ncccc1N1CCC(C(O)c2ccccc2)CC1 (configuration not stated) | -4.11% |
| CCOc1ccccc1NC(=O)NCCc1ccoc1 | -1.18% |
| O=C1NCCCCC1Sc1ccc(F)cc1F (configuration not stated) | -8.01% |
| Cc1nn(C)c2nc(N(C)CCN(C)C)sc12 | 9.38% |
| CN(Cc1ccc(F)cc1)C(=O)CN1CCCC(Cn2cncn2)C1 (configuration not stated) | -14.8% |
| CCN1CCC2(CC1)CC(NCc1cccc(C)n1)c1ccccc1O2 (configuration not stated) | -1.46% |
| Cc1nc(CSCCC(=O)NCc2cccnc2N(C)C)cs1 | -9.19% |
| CCc1ccc(CN2CCC3(CC2)C(=O)N(C)CCN3CC2CC2)cc1 | 5.68% |
| N#Cc1cccnc1NCCNC(=O)N1CCN2CCCCC2C1 (configuration not stated) | 0.242% |
| Cc1cc(NCCc2c(C)n[nH]c2C)nc(-c2cccnc2)n1 | -0.355% |
| CN(C)C(=O)c1n[nH]c2c1CN(Cc1nccs1)CC2 | -150% |
| CC(C)CC(=O)N1CC(=O)c2sc(Nc3ccc(C#N)cc3)nc2C1 | -0.279% |
| CC1(C)CNC(=O)CN(C(=O)CCc2ccccc2)C1 | -8.57% |
| O=C(CCCNc1ncccn1)N1CCCC(n2cccn2)C1 (configuration not stated) | 7.34% |
| Cc1ccc(C(=O)NC2CCN(CC(=O)N(C)c3ccccc3)CC2)o1 | -3.73% |
| Cc1ccc(C(=O)N2CCC3(CCC(=O)N(CCN(C)C)C3)CC2)nc1 | -1.62% |
| CC(c1ccon1)N(C)Cc1cc(O)c2cc(F)ccc2n1 (configuration not stated) | 5.5% |
| COCCN1CCCC(O)(CN2CCN(c3ncccc3C)CC2)C1=O (configuration not stated) | -10.3% |
| Cn1cnnc1S(=O)(=O)C1CCN(S(=O)(=O)c2ccccc2F)CC1 | -2.08% |
| O=C(O)c1cnc2c(cnn2C2CCCC2)c1 | -8.23% |
| CN1CCN(Cc2nc3ccccc3[nH]2)[C@H]2CS(=O)(=O)C[C@H]21 | 20.5% |

| Structure (SMILES) | cytotoxicity at 10 µM |
| --- | --- |
| CCn1cnnc1CNC(=O)N1CCN(Cc2ccccc2)CC1 | -1.3% |
| CCc1nc(CN2CCCN(C(=O)C3CCC3)CC2)cs1 | 5.41% |
| CN(CCCc1cnn(C)c1)C(=O)C1CCOC1 (configuration not stated) | -13.4% |
| CC(NCc1cccn1C)c1noc(-c2ccc(Cl)cc2)n1 (configuration not stated) | 5.07% |
| Cc1noc(C)c1CN1CC[C@H]2OCC[C@@]2(C(=O)N2CCCC2)C1 | -70.7% |
| Cc1cc(NCCC(=O)NC2CCCCC2)nc(-c2ccncc2)n1 | -5.37% |
| Cc1nsc(NC(=O)NC2(CN3CCOCC3)CCCCC2)n1 | -3.82% |
| CC1(c2ncc(CN3CCN(c4ncccn4)CC3)cn2)CCCCO1 (configuration not stated) | 1.16% |
| CCCS(=O)(=O)N1CCCN(CCCOC)CC1 | 7.53% |
| CC(C)OCCN1CCN(c2ccc(Cl)cn2)CC1 | -1.67% |
| COCCn1ccc(=O)c(OCC(=O)Nc2ccc(OC)c(Cl)c2)c1C | 5.36% |
| COc1cccc2c1OCC(Cc1cnc(N)c(C)c1)C2 (configuration not stated) | 3.36% |
| Cc1nc(N(Cc2ccncc2)CC2CCCO2)c2ccsc2n1 (configuration not stated) | -155% |
| COc1ccc(C2CNCCN2C(=O)c2cccc3cccnc23)cc1 (configuration not stated) | -4.48% |
| COc1cccc(CCC2CCCN(C(=O)c3ccc(=O)n(C)n3)C2)c1 (configuration not stated) | 4.34% |
| CC(C)NC(=O)c1cc(-c2ccc(S(C)(=O)=O)cc2)c2cnn(C)c2n1 | 8.3% |
| O=C1CCNc2cc3c(cc2CN1CC1CC1)OCO3 | -5.83% |
| CCCn1nccc1-c1cc(C2CCN(S(C)(=O)=O)CC2)ccn1 | -6.94% |
| CCc1noc(C(C)N(C)CC(=O)Nc2ccc(Cl)c(C(F)(F)F)c2)n1 (configuration not stated) | 50.1% |
| Cc1nn(C)c(C)c1C(=O)NN1CCOCC1 | 7.83% |
| CCn1cc2c(n1)CN(S(=O)(=O)c1cn(C)cn1)CC2COC (configuration not stated) | 5.41% |
| Cc1ccccc1CN1CCN(C(C)c2nc(C3CC3)no2)CC1 (configuration not stated) | -22.2% |
| CCN(C)C(=O)c1ccc2c(c1)C(c1nc[nH]n1)CN2S(C)(=O)=O (configuration not stated) | -137% |

| Structure (SMILES) | cytotoxicity at 10 µM |
| --- | --- |
| Cc1c(S(=O)(=O)N2CCCCC2c2nnc(-c3cccs3)o2)cnn1C (configuration not stated) | 3.22% |
| Cn1ccc(C(=O)Nc2nc(-c3ccc(Cl)cc3)n[nH]2)cc1=O | -12.3% |
| Cc1cc(C2CCC2)nc(N2CCC3(CC2)OCCCC3O)n1 (configuration not stated) | 4.28% |
| Cc1cnn(CC2CN(CCc3ccccn3)CCO2)c1 (configuration not stated) | -4.98% |
| CC(C)C(=O)NCc1ccc(N2CCCC2)nc1 | -18.4% |
| O=C(c1ccc(Cl)cn1)N1CCC(COCc2ccccc2)C1 (configuration not stated) | 5.88% |
| CN(C)C(=O)c1noc2c1CN(C(=O)CCCN1CCCCC1)CC2 | -10.5% |
| c1ccc(COC[C@H]2CC[C@H]3[C@H](CCN3Cc3cccnc3)O2)nc1 | -80.2% |
| CCCOc1ccc(Cl)cc1CNc1ncnc2oc(C)nc12 | 9.98% |
| COc1cc(Cl)c(C)cc1-n1nnc(C(=O)O)c1-c1ccncc1 | 4.74% |
| N#Cc1ncn(CCC(=O)Nc2cc(Cl)ccc2Cl)n1 | -161% |
| Cc1ccsc1[C@@H]1CCN(C(=O)Cn2cc3ccccc3n2)C[C@H]1O | -1.96% |
| CN(Cc1ccccc1)C(=O)CN1CCOC(Cn2cncn2)C1 (configuration not stated) | -3.66% |
| CCN1CCn2c(C)cnc2C12CCN(C(=O)CC(C)C)CC2 | -5.93% |
| COc1ccc(Cl)cc1C(C(=O)O)N(C)Cc1ccon1 (configuration not stated) | -5.92% |
| COC[C@@H]1CC[C@H]2[C@H](CCN2S(=O)(=O)c2ccc(F)cc2)O1 | -2.76% |
| O=C(c1ccccc1-n1cnnn1)N1CCC2(CC1)OCCO2 | 1.5% |
| CC(C)c1noc(CN2CCN(C(=O)c3cccnc3O)CC2)n1 | -9.86% |
| CC(C)c1nc(C2CCCN2Cc2ccn(C)c(=O)c2)no1 (configuration not stated) | -12.2% |
| COC(=O)c1ccc(N2CCN(C(=O)c3cnn(C)c3)C(C)C2)cc1 (configuration not stated) | -11.5% |
| CC(=O)c1cc(CN2C[C@@H]3CC[C@H]2CN(Cc2c(C)noc2C)C3)cs1 | -1.43% |
| O=C1[C@H]2CN(Cc3nccs3)C[C@H]2CN1c1cncnc1 | -81.9% |
| CCOCC1CN(S(=O)(=O)C2CC2)Cc2ncn(CC3CC3)c21 (configuration not stated) | 4.44% |

| Structure (SMILES) | cytotoxicity at 10 µM |
| --- | --- |
| COCCC(=O)N1CCCN(Cc2nccn2C(C)C)CC1 | -10.1% |
| CSC1(CNc2ccc(Br)cn2)CCOCC1 | -9.99% |
| COc1ncccc1CNC(=O)Nc1ccc(N(C)C)nc1 | -4.38% |
| Cc1n[nH]cc1CNC1CCN(c2ccc(F)cc2)CC1 | -54% |
| Cc1cnn(CC2CCCCN2Cc2cc(C)on2)c1 (configuration not stated) | -5.36% |
| Cc1cc(CNC2(c3ccccc3F)CC2)no1 | 5.71% |
| O=C(NCC1(O)CCOCC1)c1ccc(F)cc1 | -9.52% |
| CC(C)(C)c1ccn(C2(C(=O)O)CCN(c3ccnc(N)n3)CC2)n1 | 3.63% |
| CCNc1ncc(C(=O)N(C)C(C)c2ccc3c(c2)OCCO3)cn1 (configuration not stated) | -0.75% |
| Cc1ccc(C(=O)Nc2cc(F)ccc2OCC2CCCO2)cn1 (configuration not stated) | 0.207% |
| N#Cc1cccc(CNC(=O)C2=NN(c3ccccc3)C(=O)CN2)c1 | -3.44% |
| COCC(=O)N1CCN(C)C(=O)C(Cc2ccc(-c3cccs3)cc2)C1 (configuration not stated) | 1.74% |
| CCc1ncc2c(n1)CN(Cc1nc(-c3ccccn3)no1)CC2 | -20.9% |
| CN(C)C[C@]12COC[C@H]1CN(C(=O)CCc1ccccc1)C2 | -1.89% |
| COCC(=O)N[C@H](C)c1c(-c2ccc(Cl)cc2)noc1C(=O)O | 1.05% |
| CN(C(=O)CSc1ccccn1)C1CCCN(CCc2ccccc2)C1 (configuration not stated) | -4.46% |
| COc1ccc(-c2ccc(C(=O)NCCCC(N)=O)c(F)c2)c(F)c1 | 0.393% |
| Cc1ccc(OCC(=O)NC2CCN(S(C)(=O)=O)CC2)cc1 | -0.0552% |
| Cc1nc(N2CCC(CC(=O)N3CCCC3)CC2)c2cnn(C)c2n1 | 0.866% |
| CCCn1cnnc1CN(C)C(=O)CCC(=O)Nc1cc(C)ccc1F | 16.1% |
| CCc1nc2c(NCC3COc4cc(OC)ccc4C3)ncnc2o1 (configuration not stated) | 40.9% |
| O=C(O)c1ccccc1CN1CCC2(Cc3ccccc3CNC2=O)C1 (configuration not stated) | 8.21% |
| CCN1CC(CN(C)Cc2nc(-c3cccc(Cl)c3)oc2C)CC1=O (configuration not stated) | 6.9% |

| Structure (SMILES) | cytotoxicity at 10 µM |
| --- | --- |
| CC(C)(C)c1cn(C2CCN(C(=O)c3cnccn3)CC2)nn1 | 14% |
| Cc1ccc(NC2CCN(C(=O)c3c(C)oc(C)c3C)CC2)nn1 | -2.4% |
| O=C(Nc1nccs1)N1CCCC(N2CCNC2=O)C1 (configuration not stated) | -20.7% |
| N#Cc1c(F)cccc1N1CCC(NS(=O)(=O)c2cccs2)CC1 | -7.39% |
| CC(C)N1CC(C(=O)N2CCN(CCn3cccc3)CC2)CC1=O (configuration not stated) | -4.97% |
| O=C(CN1CCCCC1Cn1cncn1)Nc1ccncc1 (configuration not stated) | 11.2% |
| Cc1nc(NC(=O)C2CCCN(C(N)=O)C2)sc1-c1ccccc1 (configuration not stated) | 9.31% |
| CCOCCS(=O)(=O)c1nnc(NCCOC)s1 | -7.18% |
| CNc1nc(CNC(=O)Nc2ccccc2C(F)(F)F)cs1 | -0.896% |
| Cc1nccn1CCC(=O)N1CCCN(c2ccccc2)CC1 | -6.08% |
| CN(CCCNC(=O)C1CCc2cn[nH]c2C1)c1ccc(F)cc1 (configuration not stated) | 14.2% |
| CN(Cc1ccncc1)C(CO)c1cccc(Br)c1 (configuration not stated) | 15.4% |
| CNC(=O)NC(=O)CCN1CCN(c2ccc(C(=O)OC)cc2)CC1C (configuration not stated) | -17.8% |
| CC(c1nccs1)N(C)Cc1ccc(CCC(C)(C)O)cc1 (configuration not stated) | 2.55% |
| c1cnc(N2CC[C@@H](OCC3CC3)[C@@H]2Cc2cccnc2)nc1 | 3.26% |
| Cc1ccc(CN2C(=O)CCC2C(=O)Nc2cnn(C)c2)o1 (configuration not stated) | -3.72% |
| COc1ccc(NC(=O)N2CCCCCC2c2ccncc2)cn1 (configuration not stated) | 5.55% |
| CCN1CCN(C(=O)c2c[nH]c(C(C)C)n2)c2ccccc21 | 11.2% |
| N#Cc1cccc(S(=O)(=O)NC2CCN(CC(F)(F)F)C2)c1 (configuration not stated) | -1.03% |
| Cc1nsc(N2CCN(C(=O)Nc3cccc(F)c3)CC2)n1 | -18.3% |
